Experimental data: PMC4635625 (Neuropharmacology, 2015)
Counter-ions that a name gives are not always drawn. Like-named read-outs stand apart in the source and are kept apart here.

Tests used:
[1] = biological target: α6L9′Sβ2L9′SLFM/AAQA (α6β2‡) nAChR (Rattus norvegicus, UniProt P12390+P43143, L273S/L280S/L348M/R364A/R365A/R367A); assay: cell-based; type: cell-based
[2] = biological target: α6β2‡ nAChR, TrpB (α6:W149) = 5,6,7-F3Trp (Rattus norvegicus, UniProt P12390+P43143, L273S/L280S/L348M/R364A/R365A/R367A/W179X); assay: TEVC dose-response, nonsense suppression, F3Trp at TrpB; type: cell-based
[3] = test system: α4β2 nAChR; settings: ref Dougherty and Van Arnam, 2014; cited from earlier work
[4] = biological target: α6β2‡ nAChR, TrpB (α6:W149) = 5-CNTrp (Rattus norvegicus, UniProt P12390+P43143, L273S/L280S/L348M/R364A/R365A/R367A/W179X); assay: TEVC dose-response, nonsense suppression, CNTrp at TrpB; type: cell-based; settings: 10:1 α6β2‡
[5] = biological target: α6β2‡ nAChR, TrpB (α6:W149) = Trp (Rattus norvegicus, UniProt P12390+P43143, L273S/L280S/L348M/R364A/R365A/R367A); assay: TEVC dose-response, nonsense suppression series, Trp at TrpB; type: cell-based
[6] = biological target: α6β2‡ nAChR, TrpB (α6:W149) = 5-F1Trp (Rattus norvegicus, UniProt P12390+P43143, L273S/L280S/L348M/R364A/R365A/R367A/W179X); assay: TEVC dose-response, nonsense suppression, 5-F1Trp at TrpB; type: cell-based
[7] = biological target: α6β2‡ nAChR, TrpB (α6:W149) = 5-Br-Trp (Rattus norvegicus, UniProt P12390+P43143, L273S/L280S/L348M/R364A/R365A/R367A/W179X); assay: TEVC dose-response, nonsense suppression, BrTrp at TrpB; type: cell-based
[8] = biological target: TrpB (α6:W149) in α6β2‡ nAChR (Rattus norvegicus, UniProt P12390+P43143, L273S/L280S/L348M/R364A/R365A/R367A); assay: Fluorination plot; type: cell-based; settings: for cation-π interaction with the indole side chain of TrpB: fluorination plot at TrpB in α6β2‡
Method in brief: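 Rat α6β2‡ with UAG at TrpB, 10:1 α6:β2 mRNA, coinjected with photodeprotected fluoro-Trp–tRNA (25 ng mRNA per cell) into stage V–VI Xenopus oocytes; 24–48 h at 18 °C in ND96 pH 7.5. TEVC at −60 mV, 15 s agonist pulses in Ca2+-free ND96. EC50 from Hill fits of normalized averaged data. Log fold-shift in EC50 plotted against calculated cation–fluoro-Trp binding energy.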

[9] = biological target: α6β2‡ nAChR, TrpB (α6:W149) = 5,7-F2Trp (Rattus norvegicus, UniProt P12390+P43143, L273S/L280S/L348M/R364A/R365A/R367A/W179X); assay: TEVC dose-response, nonsense suppression, F2Trp at TrpB; type: cell-based
[10] = test system: muscle-type nAChR; settings: ref Beene et al., 2002; cited from earlier work
[11] = biological target: α6β2‡ nAChR, TrpB (α6:W149) = 6-F1Trp (Rattus norvegicus, UniProt P12390+P43143, L273S/L280S/L348M/R364A/R365A/R367A/W179X); assay: TEVC dose-response, nonsense suppression, 6-F1Trp at TrpB; type: cell-based; settings: TrpB = 6-F1Trp; 10:1 α6β2‡
[12] = biological target: α6β2‡ nAChR, TrpB (α6:W149) = 4-F1Trp (Rattus norvegicus, UniProt P12390+P43143, L273S/L280S/L348M/R364A/R365A/R367A/W179X); assay: TEVC dose-response, nonsense suppression, 4-F1Trp at TrpB; type: cell-based; settings: TrpB = 4-F1Trp; 10:1 α6β2‡
[13] = biological target: α6β2‡ nAChR, TrpB (α6:W149) = 5-Me-Trp (Rattus norvegicus, UniProt P12390+P43143, L273S/L280S/L348M/R364A/R365A/R367A/W179X); assay: TEVC dose-response, nonsense suppression, MeTrp at TrpB; type: cell-based
[14] = biological target: α6β2‡ nAChR (Rattus norvegicus, UniProt P12390+P43143, L273S/L280S/L348M/R364A/R365A/R367A); type: cell-based
[15] = agonist panel, α6-biased population, Hill coefficient
[16] = agonist panel, α6-biased population, range of maximum currents
[17] = agonist panel, α6-biased population, holding potential −60 mV
[18] = Table 4, fold-shift in EC50 relative to Trp

Chain of α6L9′Sβ2L9′SLFM/AAQA (α6β2‡) nAChR (P43143 31-493 L280S): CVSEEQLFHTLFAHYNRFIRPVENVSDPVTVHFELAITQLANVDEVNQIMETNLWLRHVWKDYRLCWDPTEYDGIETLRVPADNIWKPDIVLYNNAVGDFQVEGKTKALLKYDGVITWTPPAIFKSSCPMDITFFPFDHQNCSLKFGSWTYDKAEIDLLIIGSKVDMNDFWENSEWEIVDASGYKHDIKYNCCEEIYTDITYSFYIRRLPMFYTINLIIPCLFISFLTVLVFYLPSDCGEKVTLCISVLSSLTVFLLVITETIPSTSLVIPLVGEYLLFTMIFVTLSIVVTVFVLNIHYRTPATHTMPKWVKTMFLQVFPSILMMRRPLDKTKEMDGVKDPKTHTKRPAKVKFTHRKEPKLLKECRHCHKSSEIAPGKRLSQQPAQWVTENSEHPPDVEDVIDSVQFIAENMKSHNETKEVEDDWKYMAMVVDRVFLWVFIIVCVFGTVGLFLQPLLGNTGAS
Chain of α6L9′Sβ2L9′SLFM/AAQA (α6β2‡) nAChR (P12390 25-500 L273S/L348M/R364A/R365A/R367A): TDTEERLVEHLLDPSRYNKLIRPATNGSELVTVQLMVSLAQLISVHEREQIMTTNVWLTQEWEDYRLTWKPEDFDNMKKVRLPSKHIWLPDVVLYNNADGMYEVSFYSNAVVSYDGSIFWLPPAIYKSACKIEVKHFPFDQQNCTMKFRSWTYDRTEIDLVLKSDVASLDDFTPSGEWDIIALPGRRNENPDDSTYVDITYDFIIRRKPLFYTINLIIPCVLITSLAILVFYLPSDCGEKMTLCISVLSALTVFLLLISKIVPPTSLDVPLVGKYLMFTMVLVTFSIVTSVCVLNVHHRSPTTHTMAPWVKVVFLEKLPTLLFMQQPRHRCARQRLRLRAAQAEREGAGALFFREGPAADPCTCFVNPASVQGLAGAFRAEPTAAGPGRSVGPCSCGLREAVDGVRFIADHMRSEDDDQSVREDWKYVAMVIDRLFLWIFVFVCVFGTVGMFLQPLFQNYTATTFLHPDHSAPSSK
Chain of α6β2‡ nAChR, TrpB (α6:W149) = Trp (P43143 31-493 L280S): as the sequence (P43143 31-493 L280S) above
Chain of α6β2‡ nAChR, TrpB (α6:W149) = Trp (P12390 25-500 L273S/L348M/R364A/R365A/R367A): as the sequence (P12390 25-500 L273S/L348M/R364A/R365A/R367A) above
Chain of TrpB (α6:W149) in α6β2‡ nAChR (P43143 31-493 L280S): as the sequence (P43143 31-493 L280S) above
Chain of TrpB (α6:W149) in α6β2‡ nAChR (P12390 25-500 L273S/L348M/R364A/R365A/R367A): as the sequence (P12390 25-500 L273S/L348M/R364A/R365A/R367A) above
Chain of α6β2‡ nAChR (P43143 31-493 L280S): as the sequence (P43143 31-493 L280S) above
Chain of α6β2‡ nAChR (P12390 25-500 L273S/L348M/R364A/R365A/R367A): as the sequence (P12390 25-500 L273S/L348M/R364A/R365A/R367A) above

Clc1ccc(C2CC3CCC2N3)cn1 (racemic) [Epi, (±)-epibatidine]
nH [1, 15]: 1.9 ± 0.2 | Imax [1, 16]: 0.47–2.81 µA

CC(=O)OCC[N+](C)(C)C [ACh, Acetylcholine chloride]
Imax ([2]; 10:1 α6β2‡): 0.09–1.94 uA | nH ([2]; 10:1 α6β2‡): 1.04 ± 0.03 | cation-π interaction to TrpB [3]: strong cation-π interaction | Imax [4]: 0.31–13.3 uA | Imax ([5]; 10:1 α6β2‡): 0.28–14.9 uA | nH ([5]; 10:1 α6β2‡): 1.36 ± 0.03 | nH ([6]; TrpB = 5-F1Trp, 10:1 α6β2‡): 1.37 ± 0.03 | nH [1, 15]: 1.36 ± 0.03 | Imax [1, 16]: 0.28–14.9 µA | nH ([1]; α6:β2 mRNA ratio 1:1, Hill coefficient): 1.15 ± 0.06 | Imax ([1]; α6:β2 mRNA ratio 1:1, range of maximum currents): 4.42–14.2 | nH ([1]; α6:β2 mRNA ratio 1:2, Hill coefficient): 1.23 ± 0.05 | Imax ([1]; α6:β2 mRNA ratio 1:2, range of maximum currents): 3.06–31.7 | nH ([1]; α6:β2 mRNA ratio 1:5, Hill coefficient): 0.95 ± 0.04 | Imax ([1]; α6:β2 mRNA ratio 1:5, range of maximum currents): 0.70–8.21 | nH ([1]; α6:β2 mRNA ratio 1:10, Hill coefficient): 0.83 ± 0.02 | Imax ([1]; α6:β2 mRNA ratio 1:10, range of maximum currents): 1.01–4.67 | nH ([1]; α6:β2 mRNA ratio 1:20, Hill coefficient): 0.86 ± 0.03 | Imax ([1]; α6:β2 mRNA ratio 1:20, range of maximum currents): 1.01–10.9 | nH ([1]; α6:β2 mRNA ratio 2:1, Hill coefficient): 1.14 ± 0.03 | Imax ([1]; α6:β2 mRNA ratio 2:1, range of maximum currents): 0.94–79.5 | nH ([1]; α6:β2 mRNA ratio 5:1, Hill coefficient): 1.17 ± 0.04 | Imax ([1]; α6:β2 mRNA ratio 5:1, range of maximum currents): 0.70–79.9 | nH ([1]; α6:β2 mRNA ratio 10:1, Hill coefficient): 1.17 ± 0.04 | Imax ([1]; α6:β2 mRNA ratio 10:1, range of maximum currents): 4.85–70.7 | nH ([1]; α6:β2 mRNA ratio 20:1, Hill coefficient): 1.64 ± 0.05 | Imax ([1]; α6:β2 mRNA ratio 20:1, range of maximum currents): 0.25–1.44 | nH ([1]; α6:β2 mRNA ratio 50:1, Hill coefficient): 1.17 ± 0.03 | Imax ([1]; α6:β2 mRNA ratio 50:1, range of maximum currents): 8.25–57.3 | currents in response to acetylcholine ([1]; α6L9′Sβ2L9′SLFM/AAQA in oocytes): greater than 1 µA | Imax ([7]; 10:1 α6β2‡): 0.22–15.1 uA | nH ([7]; 10:1 α6β2‡): 1.32 ± 0.04 | slope of linear trend of fluorination plot ([8]; 10:1 α6β2‡, trend excludes 5-CNTrp and 4-F1Trp): −0.10 | cation-π interaction with the indole side chain of TrpB [8]: strong cation-π interaction | Imax ([9]; 10:1 α6β2‡): 0.76–9.33 uA | nH ([9]; 10:1 α6β2‡): 1.43 ± 0.02 | cation-π interaction [10]: does | Imax [11]: 0.18–4.28 uA | nH [11]: 1.30 ± 0.04 | Imax [12]: 0.71–6.92 uA | Imax ([13]; 10:1 α6β2‡): 0.19–19.4 uA | nH ([13]; 10:1 α6β2‡): 1.18 ± 0.02

C[N+](C)(C)CCOC(N)=O.[Cl-] [CCh, carbamylcholine chloride]
EC50 [1, 17]: 1360 ± 50 nM | nH [1, 15]: 1.12 ± 0.04 | Imax [1, 16]: 3.63–52.5 µA

C[N+](C)(C)CCO [Ch, choline chloride]
Imax [1]: 2.08–15.4 µA | nH [1]: 1.32 ± 0.05 | EC50 ([1]; EC50): 159000 ± 7000 nM | Eff [14]: 0.33 ± 0.02

O=c1cccc2n1C[C@@H]1CNC[C@H]2C1 [Cyt, cytisine]
Imax [1]: 0.57–31.9 µA | nH [1]: 1.31 ± 0.05 | potency (EC50) relative to ACh [1]: slightly more potent | EC50 ([1]; EC50): 27 ± 1 nM | Eff [14]: 0.28 ± 0.01

CN1CCC[C@H]1c1cccnc1 [Nic, (−)-nicotine tartrate]
Imax ([2]; Table 4): 0.05–1.05 µA | nH ([2]; Table 4): 1.28 ± 0.03 | cation-π interaction to TrpB [3]: strong cation-π interaction | Imax ([5]; Table 4): 0.09–5.8 µA | nH ([5]; Table 4): 1.43 ± 0.06 | Imax ([6]; Table 4, TrpB = F1Trp): 0.07–2.06 µA | nH ([6]; Table 4, TrpB = F1Trp): 1.39 ± 0.06 | Imax [1]: 9.48–54.4 µA | nH [1]: 1.38 ± 0.05 | Imax ([7]; Table 4): 0.08–5.65 µA | nH ([7]; Table 4): 1.42 ± 0.04 | cation-π interaction with the indole side chain of TrpB [8]: do not make cation-π interactions | Eff [14]: 0.49 ± 0.03 | Imax ([9]; Table 4): 0.32–2.13 µA | nH ([9]; Table 4): 1.30 ± 0.06 | Imax ([13]; Table 4): 0.31–3.95 µA | nH ([13]; Table 4): 1.36 ± 0.05

C1=C(/c2cncnc2)CCCNCC/1 [TC299]
EC50 ([2]; Table 4): 630 ± 30 nM | Imax ([2]; Table 4): 0.05–0.28 µA | nH ([2]; Table 4): 0.90 ± 0.03 | Fold [2, 18]: 6.77 | EC50 ([5]; Table 4): 93 ± 4 nM | Imax ([5]; Table 4): 0.33–3.78 µA | nH ([5]; Table 4): 1.09 ± 0.04 | Fold [5, 18]: 1 | EC50 ([6]; Table 4, TrpB = F1Trp): 220 ± 10 nM | Imax ([6]; Table 4, TrpB = F1Trp): 0.27–3.49 µA | nH ([6]; Table 4, TrpB = F1Trp): 1.01 ± 0.04 | Fold ([6]; Table 4, fold-shift in EC50 relative to Trp, TrpB = F1Trp): 2.37 | EC50 [1, 17]: 71 ± 3 nM | nH [1, 15]: 0.99 ± 0.04 | Imax [1, 16]: 1.73–21.9 µA | EC50 ([7]; Table 4): 250 ± 8 nM | Imax ([7]; Table 4): 0.1–7.71 µA | nH ([7]; Table 4): 1.01 ± 0.03 | Fold [7, 18]: 2.69 | EC50 ([9]; Table 4): 138 ± 6 nM | Imax ([9]; Table 4): 0.06–1.87 µA | nH ([9]; Table 4): 0.98 ± 0.04 | Fold [9, 18]: 1.48 | EC50 ([13]; Table 4): 73 ± 4 nM | Imax ([13]; Table 4): 0.15–2.35 µA | nH ([13]; Table 4): 0.92 ± 0.03 | Fold [13, 18]: 0.78

c1cnc2cc3c(cc2n1)[C@@H]1CNC[C@H]3C1 [Var, varenicline]
EC50 ([1]; EC50, agonist panel, α6-biased population, holding potential −60 mV): 31 ± 3 nM | potency (EC50) relative to ACh ([1]; agonist panel at α6β2‡, in words): slightly more potent | nH [1, 15]: 1.08 ± 0.08 | Imax [1, 16]: 0.51–12.1 µA
